Screens: PubChem BioAssay, Johns Hopkins Ion Channel Center
This is a sample that favours compounds with a hit; in the whole collection about 2.3% have one here.
TRPC4 potent: allosteric potentiators of mouse TRPC4 channel. B-score at 10 µM. 310,000 tested, 0.42% active. AID 2227. Q9QUQ5. HEK293 TRPC4beta/mu-opioid, DAMGO EC20, Fluo-4 Ca2+ flux; active compounds read high;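 active = B-score of calcium response area above 5 SD of library B-scores, with initial fluorescence ratio within 5 SD of library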;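 also: B-score of integrated fluorescence ratio over time as area under calcium response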
Target sequence (Q9QUQ5 whole entry, looked up): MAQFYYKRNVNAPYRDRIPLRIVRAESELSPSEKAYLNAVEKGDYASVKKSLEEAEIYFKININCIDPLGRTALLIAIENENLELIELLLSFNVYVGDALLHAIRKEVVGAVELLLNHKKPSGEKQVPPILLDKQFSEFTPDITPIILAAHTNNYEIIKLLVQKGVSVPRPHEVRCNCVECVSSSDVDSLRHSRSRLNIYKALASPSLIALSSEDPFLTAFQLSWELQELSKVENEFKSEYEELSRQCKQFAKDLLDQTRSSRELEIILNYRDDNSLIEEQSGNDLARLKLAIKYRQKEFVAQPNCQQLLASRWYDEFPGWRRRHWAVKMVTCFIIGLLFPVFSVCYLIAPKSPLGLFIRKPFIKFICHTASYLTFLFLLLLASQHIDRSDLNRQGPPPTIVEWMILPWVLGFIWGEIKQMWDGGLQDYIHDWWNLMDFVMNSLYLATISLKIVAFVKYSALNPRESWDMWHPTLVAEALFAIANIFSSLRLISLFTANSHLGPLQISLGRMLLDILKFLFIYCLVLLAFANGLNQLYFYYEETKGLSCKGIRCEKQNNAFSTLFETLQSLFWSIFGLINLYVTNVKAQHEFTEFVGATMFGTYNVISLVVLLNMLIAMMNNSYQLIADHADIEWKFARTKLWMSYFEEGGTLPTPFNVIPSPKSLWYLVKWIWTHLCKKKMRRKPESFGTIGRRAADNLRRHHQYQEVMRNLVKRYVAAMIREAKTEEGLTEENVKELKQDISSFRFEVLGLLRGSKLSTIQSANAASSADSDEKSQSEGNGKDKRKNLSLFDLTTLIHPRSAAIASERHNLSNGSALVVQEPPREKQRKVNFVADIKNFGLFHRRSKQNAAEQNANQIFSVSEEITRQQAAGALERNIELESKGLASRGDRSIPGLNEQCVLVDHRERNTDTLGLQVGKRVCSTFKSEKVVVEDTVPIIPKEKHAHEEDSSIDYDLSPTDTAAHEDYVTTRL
TRPC4 inh: TRPC4 (mouse) channel inhibition; Q9QUQ5; HEK293 TRPC4beta/mu-opioid, DAMGO-evoked Fluo4 calcium flux; active compounds read low; B-score at 10 µM; 300,000 tested, 0.39% active;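 active = B-score over 3 SD under the library average, no early fluorescence shift, positive overall ratio signal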
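Assay system – HEK293 line stably carrying TRPC4beta and mu-opioid receptor · Doses – single dose · Detection – Fluo4 calcium-dye fluorescence, kinetic read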
TRPC6 act: activates the mouse TRPC6 cation channel | HEK293-TRPC6 membrane potential dye fluorescence; active compounds read high | Q61143 | B-score at 10 µM | 310,000 tested, 0.13% active;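 active = B-score of the integrated fluorescence ratio above library mean plus 3 SD, and starting fluorescence ratio within library mean plus 5 SD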;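 also: higher score means more depolarization so channel activation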
TRPC4 act: opens the mouse TRPC4 cation channel; Q9QUQ5; HEK293 TRPC4beta/mu-opioid, Fluo4 calcium fluorescence; active compounds read high; B-score at 10 µM; 310,000 tested, 0.49% active; AID 2237;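 active = B-score above 5 SD of library B-scores, and initial fluorescence ratio not above library mean plus 5 SD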;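 also: positive B-score marks a calcium rise read as TRPC4 activation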
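System: HEK293 cells stably co-expressing mouse TRPC4beta and mu-opioid receptor; Schedule: Fluo4 dye loading 45 min at room temperature, 110 s recording; Detection: Fluo4 fluorescence, kinetic; Evaluation: B-scored integrated calcium fluorescence ratio; Controls: buffer (low) and maximal DAMGO (high).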
TRPC6 inhibitor: mouse TRPC6 channel inhibition. B-score at 10 µM. HEK293-TRPC6, membrane potential dye, ACh-evoked depolarization; active compounds read low. 310,000 tested, 1.1% active. Q61143;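 active = B-score under library mean minus 3 SD, initial fluorescence not abnormally high, positive integrated signal ratio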;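 also: B-score derived from integrated fluorescence ratio over the kinetic read; more negative B-score means stronger inhibition of depolarization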
HEK293 MPD ctr: checks TRPC6 modulator effects in parental HEK293 cells; shares compounds with TRPC6 inhibitor; membrane potential dye fluorescence; membrane potential signal change, % at 10 µM; 2,400 tested, 51% active; AID 488924;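 active = membrane potential signal moves up or down beyond 5 SD from buffer-only wells, on both duplicate plates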
HEK293 MPD ctr 2: parental HEK293 nonspecific activity of TRPC6 modulators, second screen | shares compounds with TRPC6 inhibitor | membrane potential dye fluorescence; after compound, maximal acetylcholine stimulation | inhibition, % at 10 µM | 2,400 tested, 14% active | AID 488926;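 active = membrane potential signal drops by more than 5 SD from the mean control signal, in both duplicate plates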;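 also: plate controls were acetylcholine ECmax control wells for no effect and buffer only wells for full effect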
TRPC4 ctr mod: mouse TRPC4 off-target activity of TRPC6 modulators; shares compounds with TRPC6 inhibitor; HEK293 TRPC4/mu-opioid, membrane potential fluorescence; percent change from control (negative = decrease, positive = increase), % at 10 µM; 2,400 tested, 69% active;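 active = membrane potential signal moved up or down beyond 5 SD of buffer control wells, in both duplicate plates, actives on both sides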;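 also: plate controls were assay buffer wells for no effect and DAMGO maximal-effect wells for full effect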
TRPC4 ctr inh 2: second check of whether TRPC6 modulators also affect mouse TRPC4 | inhibition, % at 10 µM | 2,400 tested, 55% active | AID 488928 | shares compounds with TRPC6 inhibitor | HEK293 TRPC4/mu-opioid, membrane potential dye fluorescence; stimulated with maximal-effect DAMGO;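 active = drop in membrane potential signal beyond 5 SD of the control wells in both duplicate plates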;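 also: TRPC4 counter screen for TRPC6 hits run under conditions tuned for TRPC6 not TRPC4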
TRPC6 inh conf: mouse TRPC6 inhibitor confirmation; shares compounds with TRPC6 inhibitor; HEK293-TRPC6, membrane potential dye, ACh-evoked depolarization; inhibition, % at 10 µM; 3,300 tested, 43% active; AID 488960;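 active = fluorescence ratio falls more than 5 SD below the full-stimulation control mean, in both duplicate runs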;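 also: integrated fluorescence ratio of peak minus minimum over baseline after agonist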
TRPC6 act confirm: mouse TRPC6 activator confirmation. shares compounds with TRPC6 inhibitor. HEK293-TRPC6 membrane potential dye fluorescence, FDSS. activation, % at 10 µM. 2,800 tested, 11% active;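 active = ratio signal rise beyond 5 SD above unstimulated control wells' mean, seen in both duplicate runs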;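 also: plate controls were buffer EC0 wells for no effect and acetylcholine ECmax response for full effect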
The depositor's hits bear a star.

What do the screens show for `COc1cc(Nc2nc3ccccc3nc2NS(=O)(=O)c2ccc([N+](=O)[O-])cc2)cc(OC)c1OC`?
TRPC4 potent: inactive; TRPC4 inh: inactive; TRPC6 act: inactive; TRPC4 act: inactive; TRPC6 inhibitor: -6.4*; HEK293 MPD ctr: -116%*; HEK293 MPD ctr 2: inactive; TRPC4 ctr mod: -26%*; TRPC4 ctr inh 2: 50%*; TRPC6 inh conf: 48%*; TRPC6 act confirm: inactive

What do the screens show for `Cc1ccc(-c2nc(SCC(=O)c3c(N)n(C)c(=O)n(C)c3=O)n[nH]2)cc1`?
TRPC4 potent: inactive; TRPC4 inh: inactive; TRPC6 act: inactive; TRPC4 act: inactive; TRPC6 inhibitor: -5.1*; HEK293 MPD ctr: inactive; HEK293 MPD ctr 2: inactive; TRPC4 ctr mod: inactive; TRPC4 ctr inh 2: inactive; TRPC6 inh conf: inactive; TRPC6 act confirm: inactive

Results for N#Cc1ccc2[nH]c(CO)c(-c3ccccc3)c2c1 ?
TRPC4 potent: inactive; TRPC4 inh: inactive; TRPC6 act: inactive; TRPC4 act: inactive; TRPC6 inhibitor: -5.4*; HEK293 MPD ctr: -84%*; HEK293 MPD ctr 2: inactive; TRPC4 ctr mod: -27%*; TRPC4 ctr inh 2: 45%*; TRPC6 inh conf: inactive; TRPC6 act confirm: inactive

How did CC1CN(S(=O)(=O)c2cccc(C(=O)Nc3ccccc3N3CCCC3)c2)CC(C)O1 (configuration not stated) do in these assays?
TRPC4 potent: inactive; TRPC4 inh: inactive; TRPC6 act: inactive; TRPC4 act: inactive; TRPC6 inhibitor: inactive

What do the screens show for `CC(=Nc1ccccc1)c1sc2ccccc2c1O`?
TRPC4 potent: inactive; TRPC4 inh: inactive; TRPC6 act: 13*; TRPC4 act: inactive; TRPC6 inhibitor: inactive; HEK293 MPD ctr: 395%*; HEK293 MPD ctr 2: inactive; TRPC4 ctr mod: 56%*; TRPC4 ctr inh 2: inactive; TRPC6 inh conf: inactive; TRPC6 act confirm: 116%*

How did Cc1ccc(NC(=O)c2ccccc2NS(=O)(=O)c2ccc(Cl)s2)cc1S(=O)(=O)N1CCOCC1 do in these assays?
TRPC4 potent: inactive; TRPC4 inh: inactive; TRPC6 act: inactive; TRPC4 act: inactive; TRPC6 inhibitor: inactive

What do the screens show for `Cc1cc(C)cc(-n2ncc3c2CCCC3NC(=O)CCN2Cc3ccccc3C2=O)c1` (configuration not stated)?
TRPC4 potent: inactive; TRPC4 inh: inactive; TRPC6 act: inactive; TRPC4 act: inactive; TRPC6 inhibitor: inactive

What do the screens show for `NC(=O)C[N+]1(CC#CC(O)(c2ccccc2)c2ccccc2)CCCC1`?
TRPC4 potent: inactive; TRPC4 inh: inactive; TRPC6 act: inactive; TRPC4 act: inactive; TRPC6 inhibitor: inactive

Results for COc1ccc(S(N)(=O)=O)cc1C(=O)OCCCOc1ccc(F)cc1 ?
TRPC4 potent: inactive; TRPC4 inh: inactive; TRPC6 act: inactive; TRPC4 act: inactive; TRPC6 inhibitor: inactive

What do the screens show for `CC(C)CC1NC(C(=O)O)Cc2c1[nH]c1ccccc21` (configuration not stated)?
TRPC4 potent: inactive; TRPC4 inh: inactive; TRPC6 act: inactive; TRPC4 act: inactive; TRPC6 inhibitor: inactive

What do the screens show for `COc1c(O)cc2c(c1O)[C@@H]1O[C@H](CO)[C@@H](O)[C@H](O)C1OC2=O` (some centres not stated)?
TRPC4 potent: inactive; TRPC4 inh: inactive; TRPC6 act: inactive; TRPC4 act: inactive; TRPC6 inhibitor: inactive

What do the screens show for `O=C(CN1C2=NCCN2c2ccccc21)c1ccc(Br)cc1`?
TRPC4 potent: inactive; TRPC4 inh: inactive; TRPC6 act: inactive; TRPC4 act: inactive; TRPC6 inhibitor: -5.3*; HEK293 MPD ctr: inactive; HEK293 MPD ctr 2: inactive; TRPC4 ctr mod: inactive; TRPC4 ctr inh 2: 72%*; TRPC6 inh conf: 38%*; TRPC6 act confirm: inactive

Results for CCOC(=O)c1c(NC(=O)/C=C/C(=O)O)sc(C)c1-c1ccc(C(C)(C)C)cc1 ?
TRPC4 potent: inactive; TRPC4 inh: -10*; TRPC6 act: 14*; TRPC4 act: inactive; TRPC6 inhibitor: inactive; HEK293 MPD ctr: inactive; HEK293 MPD ctr 2: inactive; TRPC4 ctr mod: 18%*; TRPC4 ctr inh 2: 50%*; TRPC6 inh conf: inactive; TRPC6 act confirm: 30%*

How did Cc1cccc(C(=O)N=c2c(C#N)cc3c(=O)n4cccc(C)c4nc3n2Cc2ccco2)c1 do in these assays?
TRPC4 potent: inactive; TRPC4 inh: inactive; TRPC6 act: inactive; TRPC4 act: inactive; TRPC6 inhibitor: -5.1*; HEK293 MPD ctr: 124%*; HEK293 MPD ctr 2: inactive; TRPC4 ctr mod: -54%*; TRPC4 ctr inh 2: 36%*; TRPC6 inh conf: inactive; TRPC6 act confirm: inactive

Results for Cc1ccc(C)c(CS(=O)(=O)c2cn(CC(=O)N3CCCCC3)c3ccccc23)c1 ?
TRPC4 potent: inactive; TRPC4 inh: inactive; TRPC6 act: 12*; TRPC4 act: inactive; TRPC6 inhibitor: inactive; HEK293 MPD ctr: inactive; HEK293 MPD ctr 2: inactive; TRPC4 ctr mod: inactive; TRPC4 ctr inh 2: inactive; TRPC6 act confirm: 44%*

What do the screens show for `CC(C)(C)c1ccc(S(=O)(=O)/N=C2\C=C(NS(=O)(=O)c3ccccc3)C(=O)c3ccccc32)cc1`?
TRPC4 potent: inactive; TRPC4 inh: inactive; TRPC6 act: inactive; TRPC4 act: inactive; TRPC6 inhibitor: -6.1*; HEK293 MPD ctr: -153%*; HEK293 MPD ctr 2: 77%*; TRPC4 ctr mod: -30%*; TRPC4 ctr inh 2: 90%*; TRPC6 inh conf: 81%*; TRPC6 act confirm: inactive
